Screens from PubChem.
KCNK3 inh = human KCNK3 channel inhibitors, primary screen, CHO cells, FluxOR thallium flux, B-score; Potassium channel subfamily K member 3 (Homo sapiens), O14649; FluxOR fluorescence; stronger effect = lower value; B-score at 10 µM; 340,000 compounds, 0.84% hits; AID 602410, 2012;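 active means B-score under library mean minus 4 SD, starting fluorescence ratio at most library mean plus 5 SD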;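 further: more negative B-score means stronger inhibition of thallium flux through KCNK3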
KCNQ1 inh = inhibitors of human KCNQ1 channel, primary screen, cell-based, thallium flux, high-throughput. CHO-K1 KCNQ1, FluxOR thallium flux fluorescence; stronger effect = higher value. B-score at 10 µM. AID 2642, 2010. 310,000 compounds, 1.3% hits;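 active means compounds whose thallium flux B-score, printed positive for inhibition, exceeds three library SD while starting fluorescence stays within three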;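 further: channel opened by potassium depolarization with thallium stimulus after 20 min compound exposure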
KCNQ1 pot = potentiators or activators of KCNQ1 channel, primary screen, cell-based, thallium flux, high-throughput | B-score at 10 µM | CHO-K1 KCNQ1, thallium flux FluxOR fluorescence; stronger effect = higher value | Potassium voltage-gated channel subfamily KQT member 1 (Homo sapiens), P51787 | 310,000 compounds, 0.35% hits | AID 2648, 2010;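 active means fluorescence ratio B-score, a plate-corrected score, at least three library SD, with initial intensity B-score within 5 SD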
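assay system = CHO-K1 cells stably expressing KCNQ1 | medium = assay buffer, equal DMSO in all wells | timing = 37 °C overnight plating, 90-min dark dye load, 20-min compound pretreatment | measured by = kinetic FluxOR thallium fluorescence, 10-s 1-Hz baseline, 110-s post-stimulus read | measure = fluorescence change relative to baseline, converted to B score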
hERG protect = hERG rescue from dofetilide block, primary screen, cell-based, CHO-hERG, FluxOR thallium flux, dofetilide IC70 | AID 1511, 2009 | dofetilide IC70 present | Voltage-gated inwardly rectifying potassium channel KCNH2 (Homo sapiens), Q12809 | activation (rescue from dofetilide block), less the hit threshold, % at 10 µM | 310,000 compounds, 0.51% hits;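 active means activation above the mean of controls blocked by dofetilide plus 5 SD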;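 further: thallium influx through hERG after potassium depolarization seen as dye fluorescence rise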
KCNK9 inh = KCNK9 potassium channel inhibitors, primary screen, HEK293 cells, thallium flux | Potassium channel subfamily K member 9 (Homo sapiens), Q9NPC2 | B-score at 10 µM | AID 488922, 2010 | FluxOR thallium flux fluorescence; stronger effect = lower value | 310,000 compounds, 1.2% hits;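 active means ratio B-score over 3 SD below the library mean, with starting fluorescence within 5 SD of its mean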;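 further: negative B-score means less thallium flux so channel inhibition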
KCNQ1 block val = KCNQ1 potassium channel inhibitors, confirmation, cell-based, Tl flux, duplicate | shares compounds with KCNQ1 inh | KCNQ1 cell line, FluxOR thallium flux fluorescence | inhibition, % at 10 µM | 1,600 compounds, 93% hits | AID 588353, 2011;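 active means primary screen active, with duplicate mean exceeding buffer control mean plus 3 SD of buffer wells, cut at about 28% in these data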;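 further: 0% = buffer control ratio and 100% = XE991 inhibitor control ratio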
CHO KCNQ1 ctr = thallium flux effects in parental CHO cells, counter-screen for KCNQ1 inhibitor project, cell-based, Tl flux. shares compounds with KCNQ1 inh. parental CHO-K1, FluxOR thallium flux fluorescence ratio; stronger effect = lower value; zero means no signal rise above baseline. fluorescence ratio (Tl flux) at 10 µM. 1,600 compounds, 21% hits. AID 588366, 2011;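 active means mean of duplicate thallium-flux fluorescence ratios in parental host cells more than 5 SD below the buffer control mean, cut at about 0.38 in these data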;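 further: ratio is peak minus minimum fluorescence divided by baseline fluorescence; actives read low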
KCNQ1 APC inh = KCNQ1 channel inhibitors, confirmation, orthogonal assay, cell-based, automated electrophysiology | shares compounds with KCNQ1 inh | 490 compounds, 20% hits | AID 624120, 2012 | calls only at 10 µM | KCNQ1-CHO cells, automated patch clamp current;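 active means KCNQ1 current drop exceeding 3 SD of negative control wells, seen in both duplicate runs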;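 further: steady state current during a 2 s step from -80 to +40 mV; negative values mean current inhibition and positive values mean potentiation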
KCNQ2 inh = KCNQ2 channel inhibition, selectivity assay for KCNQ1 inhibitor project, cell-based; AID 651746, 2012; shares compounds with KCNQ1 inh; KCNQ2 cells, FluxOR thallium flux fluorescence; inhibition, % at 10 µM; 1,600 compounds, 71% hits;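 active means mean percent inhibition of the KCNQ2 thallium signal more than 5 SD above the buffer-only control wells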;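 further: KCNQ2 expressed in CHO cells; 0% = buffer control wells and 100% = XE-991 inhibitor control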
KCNQ1-KCNE1 inh = KCNQ1/KCNE1 channel inhibition, selectivity assay for KCNQ1 inhibitor project, CHO-K1 cells, thallium flux, FluxOR. 1,600 compounds, 77% hits. shares compounds with KCNQ1 inh. inhibition, % at 10 µM. AID 652147, 2013. FluxOR thallium flux fluorescence;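 active means mean percent inhibition of duplicate wells above the buffer-only control mean plus 3 SD of those controls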;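 further: 0% = buffer only wells and 100% = XE-991 inhibitor control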
KCNK9 block conf = KCNK9 potassium channel inhibitors, confirmation, HEK293 cells, thallium flux, duplicate; AID 492992, 2010; shares compounds with KCNK9 inh; 4,900 compounds, 43% hits; FluxOR thallium flux fluorescence; inhibition, % at 10 µM;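 active means thallium signal inhibited by more than 5 SD of the compound-free buffer control wells, on both duplicate plates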;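 further: 0% = assay buffer control wells without compound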
Kir2-1 spec = mouse Kir2.1 channel inhibition, confirmation, selectivity assay for KCNK9 modulator project, cell-based, HEK293, thallium flux | shares compounds with KCNK9 inh | Kir2.1 cells, FluxOR thallium flux fluorescence | inhibition, % at 10 µM | 4,900 compounds, 4% hits | AID 492993, 2010;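 active means thallium signal drop more than 5 SD beyond the mean of the no-compound control wells, seen in both duplicate plates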;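 further: signal is fluorescence rise after thallium addition divided by baseline fluorescence; plate controls were assay buffer only for no effect and full block by chlorpromazine control for full effect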
HEK293 Tl ctr = thallium flux in non-induced HEK293 cells, confirmation, counter-screen for KCNK9 inhibitor project, cell-based, second counter screen, non-induced KCNK9-HEK293. inhibition, % at 10 µM. AID 492997, 2010. FluxOR thallium flux. 4,900 compounds, 40% hits. shares compounds with KCNK9 inh;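 active means thallium signal drop beyond 5 SD of the untreated control mean, on both duplicate plates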;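 further: plate controls were buffer only IC0 wells for no effect and SID17386958 at its maximal inhibitory level for full effect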
KCNK3 confirm = retest of human KCNK3 channel inhibitors, confirmation, CHO cells, FluxOR thallium flux, triplicate. ratio percent of control, % at 10 µM. FluxOR fluorescence; 0% buffer, 100% carvedilol maximal block. shares compounds with KCNK3 inh. AID 651638, 2012. 2,400 compounds, 99% hits;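 active means ratio percent of control, averaged over triplicates, above buffer control mean plus 5 SD, cut at about 64% in these data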;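 further: ratio is the fluorescence rise from min to max over baseline after thallium stimulus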
KCNK3 uninduced = thallium flux inhibition in non-induced cells, primary screen, counter-screen for KCNK3 inhibitor project, cell-based, non-induced KCNK3 line, FluxOR thallium, triplicate | 2,400 compounds, 40% hits | AID 651747, 2012 | non-induced KCNK3 parental cells; stronger effect = lower value | thallium flux ratio (lower = more inhibition) at 10 µM | shares compounds with KCNK3 inh;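 active means thallium flux ratio, averaged over three wells, more than 5 SD below the buffer control mean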;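 further: host cells are CHO cells without KCNK3 induction; ratio is peak minus trough fluorescence over baseline then normalized to buffer controls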
The depositor's hits bear a star; i = inactive; . = no result shown; + = active, no number. Shown are actives, neighbours in structure and some others; about 3.1% of the full set was active somewhere.

SMILES	KCNK3 inh	KCNQ1 inh	KCNQ1 pot	hERG protect	KCNK9 inh	KCNQ1 block val	CHO KCNQ1 ctr	KCNQ1 APC inh	KCNQ2 inh	KCNQ1-KCNE1 inh	KCNK9 block conf	Kir2-1 spec	HEK293 Tl ctr	KCNK3 confirm	KCNK3 uninduced
CC(=O)Nc1cc2c(cc1Br)OCCO2	i	i	i	-4.5	i	.	.	.	.	.	.	.	.	.	.
CN(CC(=O)NCc1ccc(F)cc1)CC(=O)Nc1ccc(Cl)c(C(F)(F)F)c1	-11*	8*	i	-16.6	i	104.0*	0.452	+	86.7%*	62.5%*	.	.	.	112.7*	i
CNc1ccccc1C(C)(C)c1cc(-c2cccc(Br)c2)no1	-10.7*	6*	i	-22.1	i	121.5*	0.457	i	106.0%*	117.0%*	.	.	.	121.0*	0.15*
CCOC(=O)c1c(NC(=O)C(C)OC(=O)c2ccc(NC(=O)CC#N)cc2)sc2c1CCCC2 (configuration not stated)	-9.11*	8*	i	-11.7	i	104.5*	0.443	i	90.7%*	187.0%*	.	.	.	87.3*	0.143*
Cc1cc(C)n(-c2nc(SCCN(C)C)c3c4c(sc3n2)CCCC4)n1	i	14*	i	-32.4	-9.75*	87.5*	0.397	.	108.7%*	112.5%*	44.0%*	43.5%*	27.5%*	.	.
CCS(=O)(=O)N1CCC(C(=O)Nc2ccc3c(c2)CCC3)CC1	i	i	i	-1.7	i	.	.	.	.	.	.	.	.	.	.
CCC1(c2ccc(F)cc2)NC(=O)N(CC(=O)N2c3ccccc3CC2C)C1=O (configuration not stated)	i	.	.	.	.	.	.	.	.	.	.	.	.	.	.
CC(C(=O)NCC1CCCCC1)N(C)Cc1ccc(Cl)cc1 (configuration not stated)	-9.72*	9*	i	-18.1	-7.17*	75.5*	0.376*	.	68.7%*	98.5%*	.	.	.	105.3*	i
